Experimental data published in ChEMBL document CHEMBL1132577, “Conformational preferences in a benzodiazepine series of potent nonpeptide fibrinogen receptor antagonists” (J Med Chem, 1999).

Key:
[1] = target: Integrin alpha-IIb/beta-3 (Homo sapiens, UniProt P05106+P08514); assay: Fibrinogen receptor binding affinity was determined by assaying for inhibition of [3H]1 binding to purified Fibrinogen Receptor isolated from human platelets and reconstituted in liposomes
Procedure, shortened: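 Competition binding of the tritiated ligand [³H]-1 to the fibrinogen receptor glycoprotein complex GPIIb/IIIa, purified from human platelets and reconstituted into liposomes. The read-out is inhibition of radioligand binding.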

Homo sapiens = species: Homo sapiens; assay: Inhibition of ADP-induced platelet aggregation in human platelet-rich plasma.; format: functional, organism-based

Sequence of Integrin alpha-IIb/beta-3 (P05106 27-788 limits assumed): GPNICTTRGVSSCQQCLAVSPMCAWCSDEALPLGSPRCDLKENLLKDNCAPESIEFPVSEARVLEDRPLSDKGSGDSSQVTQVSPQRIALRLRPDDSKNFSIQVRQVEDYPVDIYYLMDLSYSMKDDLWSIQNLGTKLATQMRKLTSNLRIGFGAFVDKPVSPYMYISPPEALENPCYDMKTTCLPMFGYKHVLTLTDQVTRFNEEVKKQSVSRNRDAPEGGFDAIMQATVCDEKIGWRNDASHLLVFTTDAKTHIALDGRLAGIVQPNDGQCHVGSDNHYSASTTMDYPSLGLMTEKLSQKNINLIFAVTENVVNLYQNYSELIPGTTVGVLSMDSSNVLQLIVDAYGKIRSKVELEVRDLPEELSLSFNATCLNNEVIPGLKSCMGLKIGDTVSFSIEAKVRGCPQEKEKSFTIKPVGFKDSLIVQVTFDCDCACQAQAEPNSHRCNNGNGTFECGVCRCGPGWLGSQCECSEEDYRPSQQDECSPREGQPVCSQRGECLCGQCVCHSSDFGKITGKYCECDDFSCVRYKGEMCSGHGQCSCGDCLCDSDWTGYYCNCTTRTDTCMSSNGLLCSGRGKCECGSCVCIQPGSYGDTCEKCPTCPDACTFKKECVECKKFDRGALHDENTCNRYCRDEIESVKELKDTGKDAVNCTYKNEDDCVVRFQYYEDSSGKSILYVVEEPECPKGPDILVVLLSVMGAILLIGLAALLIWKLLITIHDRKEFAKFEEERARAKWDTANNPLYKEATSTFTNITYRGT
Sequence of Integrin alpha-IIb/beta-3 (P08514 32-887 limits assumed): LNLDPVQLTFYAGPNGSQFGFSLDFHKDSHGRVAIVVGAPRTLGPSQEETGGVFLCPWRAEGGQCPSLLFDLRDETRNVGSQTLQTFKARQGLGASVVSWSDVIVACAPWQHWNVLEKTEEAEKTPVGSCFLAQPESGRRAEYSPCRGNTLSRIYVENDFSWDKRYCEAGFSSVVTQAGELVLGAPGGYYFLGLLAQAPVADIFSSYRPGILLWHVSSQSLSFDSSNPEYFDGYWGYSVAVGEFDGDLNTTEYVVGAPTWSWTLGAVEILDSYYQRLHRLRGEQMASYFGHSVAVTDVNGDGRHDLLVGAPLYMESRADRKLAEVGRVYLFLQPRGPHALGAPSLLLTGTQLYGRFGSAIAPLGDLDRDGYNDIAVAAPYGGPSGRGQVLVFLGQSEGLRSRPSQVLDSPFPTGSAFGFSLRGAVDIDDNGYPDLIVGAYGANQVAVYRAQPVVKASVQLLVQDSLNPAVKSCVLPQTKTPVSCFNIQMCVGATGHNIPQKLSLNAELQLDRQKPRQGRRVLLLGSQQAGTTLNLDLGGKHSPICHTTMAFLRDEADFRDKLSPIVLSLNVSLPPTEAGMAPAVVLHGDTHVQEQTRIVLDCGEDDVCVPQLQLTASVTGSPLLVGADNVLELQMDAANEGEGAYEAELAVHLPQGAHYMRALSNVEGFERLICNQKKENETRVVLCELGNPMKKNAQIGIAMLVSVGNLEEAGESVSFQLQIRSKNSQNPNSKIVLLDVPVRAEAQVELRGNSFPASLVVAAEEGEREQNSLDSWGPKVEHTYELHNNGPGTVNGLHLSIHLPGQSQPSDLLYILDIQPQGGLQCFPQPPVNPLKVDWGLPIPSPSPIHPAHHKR
Sequence of Integrin alpha-IIb/beta-3 (P08514 891-1039 limits assumed): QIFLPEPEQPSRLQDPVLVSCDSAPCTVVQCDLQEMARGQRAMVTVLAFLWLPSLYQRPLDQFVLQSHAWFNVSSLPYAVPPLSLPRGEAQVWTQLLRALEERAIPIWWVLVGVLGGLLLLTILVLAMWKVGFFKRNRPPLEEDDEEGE

Row | Ki [1] | IC50 (Homo sapiens) | Compound
1 | 290 nM | 2100 nM | N=C(N)c1ccc(C(=O)Nc2ccc3c(c2)CN(CCC(=O)O)C(=O)CN3)cc1
2 | 4.7 nM | 510 nM | O=C(O)CC1Nc2cc(C(=O)NCCC3CCNCC3)ccc2CN(CCc2ccccc2)C1=O (configuration not stated)
3 | 540 nM | 3000 nM | N=C(N)c1ccc(NC(=O)c2ccc3c(c2)NC(CC(=O)O)CN(CCc2ccccc2)C3)cc1 (configuration not stated)
4 |  | > 200000 nM | N=C(N)c1ccc(C(=O)Nc2ccc3c(c2)NC(CC(=O)O)CN(CCc2ccccc2)C3=O)cc1 (configuration not stated)
5 | 1200 nM | 3100 nM | N=C(N)c1ccc(C(=O)Nc2ccc3c(c2)CN(CC(=O)O)C(=O)CN3)cc1
6 | 80 nM | 930 nM | O=C(O)CC1Nc2cc(CCCCC3CCNCC3)ccc2CN(CCc2ccccc2)C1=O (configuration not stated)
7 | 1.9 nM | 15 nM | CN(CCC1CCNCC1)C(=O)c1ccc2c(c1)NC(CC(=O)O)C(=O)N(CCc1ccccc1)C2 (configuration not stated)
8 | 2 nM | 34 nM | N=C(N)c1ccc(NC(=O)c2ccc3c(c2)N[C@@H](CC(=O)O)C(=O)N(CCc2ccccc2)C3)cc1
9 |  | 23000 nM | N=C(N)c1ccc(C(=O)Nc2ccc3c(c2)CN(CC(=O)O)C(=O)NC3)cc1
10 | 500 nM | 2200 nM | N=C(N)c1ccc(NC(=O)c2ccc3c(c2)N[C@H](CC(=O)O)C(=O)N(CCc2ccccc2)C3)cc1
11 | 800 nM | 8300 nM | N=C(N)c1ccc(NC(=O)c2ccc3c(c2)NC(CC(=O)O)CN(CCc2ccccc2)C3=O)cc1 (configuration not stated)
12 | 22500 nM | > 200000 nM | CN(C(=O)c1ccc2c(c1)CN(CCC(=O)O)C(=O)CC2)c1ccc(C(=N)N)cc1
13 |  | 4700 nM | N=C(N)c1ccc(NC(=O)c2cccc(NC(CC(=O)O)C(=O)O)c2)cc1 (configuration not stated)
14 | 750 nM | 7400 nM | O=C(O)CC1Nc2cc(/C=C\CCC3CCNCC3)ccc2CN(CCc2ccccc2)C1=O (configuration not stated)
15 | 19 nM | 175 nM | O=C(O)CC1Nc2cc(/C=C/CCC3CCNCC3)ccc2CN(CCc2ccccc2)C1=O (configuration not stated)
16 | > 50000 nM | > 200000 nM | CN(C(=O)c1ccc2c(c1)CN(CC(=O)O)C(=O)CC2)c1ccc(C(=N)N)cc1
17 | 2 nM | 130 nM | N=C(N)c1ccc(C(=O)Nc2ccc3c(c2)NC(CC(=O)O)C(=O)N(CCc2ccccc2)C3)cc1 (configuration not stated)
18 |  | 3900 nM | N=C(N)c1ccc(NC(=O)c2ccc3c(c2)NC(CC(=O)O)CCC3)cc1 (configuration not stated)
